In ChEMBL document CHEMBL1926569, “Novel (E)-1-(4-methyl-2-(alkylamino)thiazol-5-yl)-3-arylprop-2-en-1-ones as potent antimicrobial agents” (2011):
Values after ≈ are worked out from the molar mass of the structure shown.

Experiments:
Pseudomonas aeruginosa [1] = test: Ratio of ampicillin MIC to compound MIC for Pseudomonas aeruginosa ATCC 27853; type: functional
Aspergillus ochraceus [2] = test: Antifungal activity against Aspergillus ochraceus ATCC 12066 incubated for 72 hrs followed by serial sub-cultivation for 72 hrs by serial dilution technique; type: functional; conditions: ATCC 12066, 72 h
Outline: (§1)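 MFC: material from 72 h malt broth microdilution wells was serially sub-cultured into fresh broth plates and incubated a further 72 h at 28 °C. Fungicidal concentration is taken from growth after sub-culture. Duplicate, repeated three times.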

Bacillus cereus [3] = test: Antibacterial activity against clinical isolate of Bacillus cereus incubated for 24 hrs followed by serial sub-cultivation for 24 hrs by microdilution; type: functional
Outline: (§2)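 MBC: after the 24 h LB broth microdilution (1.0 × 10⁴ CFU per well, 160 rpm), wells were serially sub-cultured into fresh broth plates and incubated a further 24 h. MBC is the lowest concentration with no visible growth, taken as 99.5% killing of the original inoculum. Duplicate, repeated three times.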

Trichoderma viride [4] = test: Antifungal activity against Trichoderma viride IAM 5061 incubated for 72 hrs followed by serial sub-cultivation for 72 hrs by serial dilution technique; type: functional; conditions: IAM 5061, 72 h; outline: as §1
Candida albicans [5] = test: Antifungal activity against Candida albicans isolated from human incubated for 72 hrs followed by serial sub-cultivation for 72 hrs by serial dilution technique; type: functional; outline: as §1
Listeria monocytogenes [6] = test: Antibacterial activity against Listeria monocytogenes NCTC 7973 after 24 hrs by microdilution method; type: functional; conditions: NCTC 7973, 24 h
Outline: (§3)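 Broth microdilution in 96-well plates. Bacterial suspensions were adjusted in sterile saline to 1.0 × 10⁵ CFU/ml, prepared daily and kept at 4 °C. Compound was added to LB broth with 1.0 × 10⁴ CFU per well and shaken at 160 rpm for 24 h at […] (so in the source). MIC is the lowest concentration with no visible growth under a binocular microscope. OD655 was also read. Duplicate, repeated three times.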

Enterococcus faecalis [7] = test: Antibacterial activity against Enterococcus faecalis isolated from human after 24 hrs by microdilution method; type: functional; outline: as §3
Candida albicans [8] = test: Ratio of ketoconazole to compound for Candida albicans isolated from human; type: functional
Penicillium ochrochloron [9] = test: Antifungal activity against Penicillium ochrochloron ATCC 9112 after 72 hrs by serial dilution technique; type: functional; conditions: ATCC 9112, 72 h
Outline: (§4)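 Modified microdilution in 96-well plates. Fungi were kept on malt agar at 4 °C. Spores were washed off in sterile 0.85% saline with 0.1% Tween 80. Compounds were dissolved at 1 mg/ml in 5% DMSO with 0.1% Tween 80 and added to malt broth with inoculum. Plates were shaken at 160 rpm for 72 h at 28 °C. Duplicate, repeated three times.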

Salmonella typhimurium [10] = test: Antibacterial activity against Salmonella Typhimurium ATCC 13311 incubated for 24 hrs followed by serial sub-cultivation for 24 hrs by microdilution; type: functional, Salmonella enterica subsp. enterica serovar Typhimurium; conditions: Salmonella enterica, ATCC 13311, 24 h; outline: as §2
Penicillium ochrochloron [11] = test: Ratio of ketoconazole to compound for Penicillium ochrochloron ATCC 9112; type: functional
Trichoderma viride [12] = test: Ratio of bifonazole to compound for Trichoderma viride IAM 5061; type: functional
Aspergillus ochraceus [13] = test: Antifungal activity against Aspergillus ochraceus after 72 hrs by serial dilution technique
Enterococcus faecalis [14] = test: Antibacterial activity against Enterococcus faecalis isolated from human incubated for 24 hrs followed by serial sub-cultivation for 24 hrs by microdilution; type: functional; outline: as §2
Talaromyces funiculosus [15] = test: Antifungal activity against Penicillium funiculosum ATCC 36839 after 72 hrs by serial dilution technique; type: functional; conditions: ATCC 36839, 72 h; outline: as §4
Aspergillus ochraceus [16] = test: Ratio of ketoconazole to compound for Aspergillus ochraceus ATCC 12066; type: functional
Bacillus cereus [17] = test: Antibacterial activity against clinical isolate of Bacillus cereus after 24 hrs by microdilution method; type: functional; outline: as §3
Aspergillus niger [18] = test: Antifungal activity against Aspergillus niger ATCC 6275 incubated for 72 hrs followed by serial sub-cultivation for 72 hrs by serial dilution technique; type: functional; conditions: ATCC 6275, 72 h; outline: as §1
Aspergillus fumigatus [19] = test: Antifungal activity against Aspergillus fumigatus isolated from human incubated for 72 hrs followed by serial sub-cultivation for 72 hrs by serial dilution technique; type: functional; outline: as §1
Listeria monocytogenes [20] = test: Antibacterial activity against Listeria monocytogenes NCTC 7973 incubated for 24 hrs followed by serial sub-cultivation for 24 hrs by microdilution; type: functional; conditions: NCTC 7973, 24 h; outline: as §2
Staphylococcus aureus [21] = test: Antibacterial activity against Staphylococcus aureus ATCC 6538 incubated for 24 hrs followed by serial sub-cultivation for 24 hrs by microdilution method; type: functional; conditions: ATCC 6538, 24 h; outline: as §2
Staphylococcus aureus [22] = test: Antibacterial activity against Staphylococcus aureus ATCC 6538 after 24 hrs by microdilution method; type: functional; conditions: ATCC 6538, 24 h; outline: as §3
Aspergillus niger [23] = test: Ratio of bifonazole to compound for Aspergillus niger ATCC 6275; type: functional
Aspergillus ochraceus [24] = test: Ratio of bifonazole to compound for Aspergillus ochraceus ATCC 12066; type: functional
Salmonella typhimurium [25] = test: Antibacterial activity against Salmonella Typhimurium ATCC 13311 after 24 hrs by microdilution method; type: functional, Salmonella enterica subsp. enterica serovar Typhimurium; conditions: Salmonella enterica, ATCC 13311, 24 h; outline: as §3
Micrococcus flavus [26] = test: Antibacterial activity against Micrococcus flavus ATCC 10240 incubated for 24 hrs followed by serial sub-cultivation for 24 hrs by microdilution; type: functional; conditions: ATCC 10240, 24 h; outline: as §2
Talaromyces funiculosus [27] = test: Ratio of bifonazole to compound for Penicillium funiculosum ATCC 36839; type: functional
Talaromyces funiculosus [28] = test: Antifungal activity against Penicillium funiculosum ATCC 36839 incubated for 72 hrs followed by serial sub-cultivation for 72 hrs by serial dilution technique; type: functional; conditions: ATCC 36839, 72 h; outline: as §1
Escherichia coli [29] = test: Antibacterial activity against Escherichia coli ATCC 35210 after 24 hrs by microdilution method; type: functional; conditions: ATCC 35210, 24 h; outline: as §3
Aspergillus flavus [30] = test: Antifungal activity against Aspergillus flavus ATCC 9643 after 72 hrs by serial dilution technique; type: functional; conditions: ATCC 9643, 72 h; outline: as §4
Pseudomonas aeruginosa [31] = test: Antibacterial activity against Pseudomonas aeruginosa ATCC 27853 incubated for 24 hrs followed by serial sub-cultivation for 24 hrs by microdilution; type: functional; conditions: ATCC 27853, 24 h; outline: as §2
Aspergillus flavus [32] = test: Antifungal activity against Aspergillus flavus ATCC 9643 incubated for 72 hrs followed by serial sub-cultivation for 72 hrs by serial dilution technique; type: functional; conditions: ATCC 9643, 72 h; outline: as §1
Aspergillus fumigatus [33] = test: Ratio of ketoconazole to compound for Aspergillus fumigatus isolated from human; type: functional
Trichoderma viride [34] = test: Antifungal activity against Trichoderma viride IAM 5061 after 72 hrs by serial dilution technique; type: functional; conditions: IAM 5061, 72 h; outline: as §4
Aspergillus ochraceus [35] = test: Antifungal activity against Aspergillus ochraceus ATCC 12066 after 72 hrs by serial dilution technique; type: functional; conditions: ATCC 12066, 72 h; outline: as §4
Candida albicans [36] = test: Ratio of bifonazole to compound for Candida albicans isolated from human; type: functional
Pseudomonas aeruginosa [37] = test: Antibacterial activity against Pseudomonas aeruginosa ATCC 27853 after 24 hrs by microdilution method; type: functional; conditions: ATCC 27853, 24 h; outline: as §3
Penicillium ochrochloron [38] = test: Antifungal activity against Penicillium ochrochloron ATCC 9112 incubated for 72 hrs followed by serial sub-cultivation for 72 hrs by serial dilution technique; type: functional; conditions: ATCC 9112, 72 h; outline: as §1
Escherichia coli [39] = test: Antibacterial activity against Escherichia coli ATCC 35210 incubated for 24 hrs followed by serial sub-cultivation for 24 hrs by microdilution; type: functional; conditions: ATCC 35210, 24 h; outline: as §2
Aspergillus niger [40] = test: Antifungal activity against Aspergillus niger ATCC 6275 after 72 hrs by serial dilution technique; type: functional; conditions: ATCC 6275, 72 h; outline: as §4
Candida albicans [41] = test: Antifungal activity against Candida albicans isolated from human after 72 hrs by serial dilution technique; type: functional; outline: as §4
Micrococcus flavus [42] = test: Antibacterial activity against Micrococcus flavus ATCC 10240 after 24 hrs by microdilution method; type: functional; conditions: ATCC 10240, 24 h; outline: as §3
Penicillium ochrochloron [43] = test: Ratio of bifonazole to compound for Penicillium ochrochloron ATCC 9112; type: functional

MIC (Listeria monocytogenes [6]): 94.6 µM (≈ 30 µg/mL) | MIC (Enterococcus faecalis [7]): 47.3 µM (≈ 15 µg/mL) | MIC (Penicillium ochrochloron [9]): 63.1 µM (≈ 20 µg/mL) | MIC (Aspergillus ochraceus [13]): 47.3 µM (≈ 15 µg/mL) | MIC (Talaromyces funiculosus [15]): 31.5 µM (≈ 10 µg/mL) | MIC (Bacillus cereus [17]): 63.1 µM (≈ 20 µg/mL) | MIC (Staphylococcus aureus [22]): 94.6 µM (≈ 30 µg/mL) | MIC (Salmonella typhimurium [25]): 47.3 µM (≈ 15 µg/mL) | MIC (Escherichia coli [29]): 94.6 µM (≈ 30 µg/mL) | MIC (Aspergillus flavus [30]): 63.1 µM (≈ 20 µg/mL) | MIC (Trichoderma viride [34]): 47.3 µM (≈ 15 µg/mL) | MIC (Aspergillus ochraceus [35]): 63.1 µM (≈ 20 µg/mL) | MIC (Pseudomonas aeruginosa [37]): 47.3 µM (≈ 15 µg/mL) | MIC (Aspergillus niger [40]): 47.3 µM (≈ 15 µg/mL) | MIC (Candida albicans [41]): 31.5 µM (≈ 10 µg/mL) | MIC (Micrococcus flavus [42]): 94.6 µM (≈ 30 µg/mL)
Structure (SMILES): CCNc1nc(C)c(C(=O)/C=C/c2ccc([N+](=O)[O-])cc2)s1
Ratio (Pseudomonas aeruginosa [1]): 10 | MFC (Aspergillus ochraceus [2]): 78.8 µM (≈ 25 µg/mL) | MBC (Bacillus cereus [3]): 94.6 µM (≈ 30 µg/mL) | MFC (Trichoderma viride [4]): 63.1 µM (≈ 20 µg/mL) | MFC (Candida albicans [5]): 63.1 µM (≈ 20 µg/mL) | Ratio (Candida albicans [8]): 10 | MBC (Salmonella typhimurium [10]): 63.1 µM (≈ 20 µg/mL) | Ratio (Penicillium ochrochloron [11]): 10 | Ratio (Trichoderma viride [12]): 10 | MBC (Enterococcus faecalis [14]): 63.1 µM (≈ 20 µg/mL) | Ratio (Aspergillus ochraceus [16]): 10 | MFC (Aspergillus niger [18]): 63.1 µM (≈ 20 µg/mL) | MFC (Aspergillus fumigatus [19]): 63.1 µM (≈ 20 µg/mL) | MBC (Listeria monocytogenes [20]): 94.6 µM (≈ 30 µg/mL) | MBC (Staphylococcus aureus [21]): 94.6 µM (≈ 30 µg/mL) | Ratio (Aspergillus niger [23]): 10 | Ratio (Aspergillus ochraceus [24]): 10 | MBC (Micrococcus flavus [26]): 94.6 µM (≈ 30 µg/mL) | Ratio (Talaromyces funiculosus [27]): 10 | MFC (Talaromyces funiculosus [28]): 63.1 µM (≈ 20 µg/mL) | MBC (Pseudomonas aeruginosa [31]): 63.1 µM (≈ 20 µg/mL) | MFC (Aspergillus flavus [32]): 78.8 µM (≈ 25 µg/mL) | Ratio (Aspergillus fumigatus [33]): 10 | Ratio (Candida albicans [36]): 10 | MFC (Penicillium ochrochloron [38]): 78.8 µM (≈ 25 µg/mL) | MBC (Escherichia coli [39]): 94.6 µM (≈ 30 µg/mL) | Ratio (Penicillium ochrochloron [43]): 10
